≈ marks a conversion by molar mass, not a printed value.
Columns and labels:
[1] = Inhibition of Staphylococcus aureus thymidylate kinase assessed as effect on conversion of dTDP to dTMP by luciferin/luciferase reporter gene based assay
[2] = Inhibition of Streptococcus pneumoniae thymidylate kinase assessed as effect on conversion of dTDP to dTMP by luciferin/luciferase reporter gene based assay
Staphylococcus aureus [3] = assay: Antimicrobial activity against methicillin and quinolone-resistant Staphylococcus aureus by broth microdilution method; format: functional
In short: (§1)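 MICs were determined against bacterial strains from the AstraZeneca collection. For S. aureus, MSQS means methicillin- and quinolone-sensitive, and MRQR means methicillin- and quinolone-resistant.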

Staphylococcus aureus [4] = assay: Antimicrobial activity against methicillin and quinolone-sensitive Staphylococcus aureus by broth microdilution method; format: functional; in short: as §1
Streptococcus pneumoniae = assay: Antimicrobial activity against Streptococcus pneumoniae by broth microdilution method; format: functional
In short: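 Test organisms were strains from the AstraZeneca collection.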

[5] = Partition coefficient, log D of the compound at pH 7.4 by shake flask method; conditions: octanol/water
Candida albicans = assay: Toxicity against Candida albicans; format: organism-based
[6] = Toxicity against human A549 cells; format: cell-based; conditions: read-out: MIC
Thymidylate kinase = molecular target: T1, Thymidylate kinase (Homo sapiens, UniProt P23919); assay: Inhibition of human thymidylate kinase assessed as effect on ATP production by Escherichia coli DdlA and Malachite green reagent based assay
T1 sequence (P23919 whole entry): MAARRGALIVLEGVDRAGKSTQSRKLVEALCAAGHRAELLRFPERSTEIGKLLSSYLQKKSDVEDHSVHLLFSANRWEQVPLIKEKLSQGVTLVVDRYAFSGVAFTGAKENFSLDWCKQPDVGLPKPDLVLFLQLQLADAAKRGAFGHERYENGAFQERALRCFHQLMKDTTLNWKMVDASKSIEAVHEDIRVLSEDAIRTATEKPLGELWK

Staphylococcus aureus [7] = assay: Antimicrobial activity against Staphylococcus aureus infected in mouse thigh infection model assessed as compound dose causing microbial infection stasis administered as single dose; format: functional, Thigh muscle

| IC50 [1] | IC50 [2] | SMILES | MIC (Staphylococcus aureus [3]) | MIC (Staphylococcus aureus [4]) | MIC (Streptococcus pneumoniae) | further results |
| --- | --- | --- | --- | --- | --- | --- |
| 3200 nM | 400 nM | Cc1cn([C@H]2CCCN(Cc3cccc(Oc4cccc(F)c4)c3)C2)c(=O)[nH]c1=O | – | – | – | – |
| 1200 nM | 150 nM | Cc1cn([C@H]2CCCN(Cc3cccc(Oc4cccc(Cl)c4)c3)C2)c(=O)[nH]c1=O | – | – | – | – |
| 600 nM | 100 nM | Cc1cn([C@H]2CCCN(Cc3cccc(Oc4cccc(Br)c4)c3)C2)c(=O)[nH]c1=O | – | – | – | – |
| 8500 nM | 400 nM | Cc1cn([C@H]2CCCN(Cc3cccc(Oc4ccc(Cl)cc4)c3)C2)c(=O)[nH]c1=O | – | – | – | – |
| > 200000 nM | 5100 nM | Cc1cn([C@@H]2CCCN(Cc3cccc(Oc4ccc(Cl)cc4)c3)C2)c(=O)[nH]c1=O | – | – | – | – |
| 2600 nM | 400 nM | Cc1cn([C@H]2CCCN(Cc3cccc(Oc4ccc(Cl)c(Cl)c4)c3)C2)c(=O)[nH]c1=O | – | – | – | – |
| > 200000 nM | 18000 nM | Cc1cn([C@@H]2CCCN(Cc3cccc(Oc4ccc(Cl)c(Cl)c4)c3)C2)c(=O)[nH]c1=O | – | – | – | – |
| 59000 nM | 6000 nM | Cc1ccc(Oc2cccc(CN3CCCC(n4cc(C)c(=O)[nH]c4=O)C3)c2)cc1 (racemic) | – | – | – | – |
| 35000 nM | 1300 nM | Cc1cn(C2CCCN(Cc3cccc(Oc4ccc(Cl)cc4)c3)C2)c(=O)[nH]c1=O (racemic) | – | – | – | – |
| 143000 nM | 9000 nM | COc1ccc(Oc2cccc(CN3CCCC(n4cc(C)c(=O)[nH]c4=O)C3)c2)cc1 (racemic) | – | – | – | – |

Further lines, the molecule ahead of its results:

| SMILES | IC50 [1] | IC50 [2] | MIC (Staphylococcus aureus [3]) | MIC (Staphylococcus aureus [4]) | MIC (Streptococcus pneumoniae) | further results |
| --- | --- | --- | --- | --- | --- | --- |
| Cc1cn([C@H]2CCCN(Cc3cccc(Oc4cc(F)cc(Cl)c4)c3)C2)c(=O)[nH]c1=O | 2100 nM | 100 nM | – | – | – | – |
| Cc1cn([C@H]2CCCN(Cc3cccc(Oc4cc(Cl)cc(Cl)c4)c3)C2)c(=O)[nH]c1=O | 1500 nM | 400 nM | – | – | – | – |
| Cc1cn([C@H]2CCCN(Cc3ccc(C(=O)O)c(Oc4cccc(Cl)c4)c3)C2)c(=O)[nH]c1=O | 73 nM | 1.9 nM | 32 µg/mL (≈ 68.1 µM) | 32 µg/mL (≈ 68.1 µM) | 1 µg/mL (≈ 2.13 µM) | – |
| Cc1cn([C@H]2CCCN(Cc3ccc(C(=O)O)c(Oc4cccc(Br)c4)c3)C2)c(=O)[nH]c1=O | 27 nM | 1 nM | 32 µg/mL (≈ 62.2 µM) | 16 µg/mL (≈ 31.1 µM) | 1 µg/mL (≈ 1.94 µM) | logD [5]: -0.51 |
| Cc1cccc(Oc2cc(CN3CCC[C@H](n4cc(C)c(=O)[nH]c4=O)C3)ccc2C(=O)O)c1 | 114 nM | 8 nM | 128 µg/mL (≈ 285 µM) | 64 µg/mL (≈ 142 µM) | 4 µg/mL (≈ 8.9 µM) | – |
| Cc1cn([C@H]2CCCN(Cc3ccc(C(=O)O)c(Oc4cccc(F)c4)c3)C2)c(=O)[nH]c1=O | 339 nM | 28 nM | 128 µg/mL (≈ 282 µM) | 128 µg/mL (≈ 282 µM) | 32 µg/mL (≈ 70.6 µM) | logD [5]: -1 |
| Cc1cn([C@H]2CCCN(Cc3ccc(C(=O)O)c(Oc4cccc(C(F)(F)F)c4)c3)C2)c(=O)[nH]c1=O | – | 10 nM | 64 µg/mL (≈ 127 µM) | 64 µg/mL (≈ 127 µM) | 4 µg/mL (≈ 7.94 µM) | MIC (Candida albicans): > 64 µg/mL; MCC [6]: > 64 µg/mL; IC50 (Thymidylate kinase): > 200000 nM; logD [5]: -0.38 |
| CC[C@H](c1ccc(C(=O)O)c(Oc2cccc(Cl)c2)c1)N1CCC[C@H](n2cc(C)c(=O)[nH]c2=O)C1 (racemic) | 13.7 nM | 0.6 nM | 2 µg/mL (≈ 4.02 µM) | 2 µg/mL (≈ 4.02 µM) | 0.1 µg/mL (≈ 0.201 µM) | logD [5]: 0.2 |
| Cc1cn(C2CCCN(Cc3cccc(Oc4cccc(C(F)(F)F)c4)c3)C2)c(=O)[nH]c1=O (racemic) | – | 15000 nM | – | – | – | – |
| C[C@H]1COc2c(N3CCN(C)CC3)c(F)cc3c(=O)c(C(=O)O)cn1c23.C[C@H]1COc2c(N3CCN(C)CC3)c(F)cc3c(=O)c(C(=O)O)cn1c23.O [LEVOFLOXACIN] | – | – | – | – | – | Activity (Staphylococcus aureus [7]): 40 mg/kg |

— ChEMBL document CHEMBL2177095, “Discovery of selective and potent inhibitors of gram-positive bacterial thymidylate kinase (TMK)” (J Med Chem, 2012)
